Results on six compounds are retold here after ChEMBL document CHEMBL1158367, “Cationic surfactants from lysine: synthesis, micellization and biological evaluation” (Eur J Med Chem, 2009).

Data set [1] deals with Klebsiella aerogenes. As to the kind of experiment: Antimicrobial activity against Enterobacter aerogenes after 24 hrs. The class given is functional. In outline: (§1)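 MIC by agar dilution: compound incorporated in nutrient agar at 0.1–256 µg/mL, with poorly soluble surfactants predissolved in minimal DMF and a DMF-matched solvent control. Plates were seeded with nutrient broth starter culture and incubated at 37 °C. Growth was scored visually after 24 h; test medium pH 6.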

The test system of data set [2] is Serratia marcescens. Description: Antimicrobial activity against Serratia marcescens after 24 hrs. The class given is functional. In outline:
as §1

For data set [3], the system named is Bordetella bronchiseptica. Description: Antimicrobial activity against Bordetella bronchiseptica after 24 hrs. The class given is functional. In outline: as §1
Data set [4] relates to Pseudomonas aeruginosa. Description: Antimicrobial activity against Pseudomonas aeruginosa after 24 hrs. The class given is functional. In outline: as §1
Data set [5] concerns Salmonella enterica subsp. enterica. Description: Antimicrobial activity against Salmonella Typhimurium after 24 hrs. The class given is functional, Salmonella enterica subsp. enterica serovar Typhimurium. In outline:
as §1

Data set [6] deals with Escherichia coli. Description: Antimicrobial activity against Escherichia coli after 24 hrs. The class given is functional. In outline: as §1
Data set [7] concerns Klebsiella pneumoniae. Description: Antimicrobial activity against Klebsiella pneumoniae after 24 hrs. The class given is functional. In outline:
as §1

Data set [8] has as its system Candida albicans. Description: Antimicrobial activity against Candida albicans after 24 hrs. The class given is functional. In outline:
as §1

Data set [9] has as its system Mycolicibacterium phlei. As to the kind of experiment: Antimicrobial activity against Mycobacterium phlei after 24 hrs. The class given is functional. In outline:
as §1

In data set [10] the test system is Staphylococcus epidermidis. Description: Antimicrobial activity against Staphylococcus epidermidis after 24 hrs. The class given is functional. In outline:
as §1

Data set [11] concerns Bacillus subtilis. Description: Antimicrobial activity against Bacillus subtilis after 24 hrs. The class given is functional. In outline: as §1
Data set [12] deals with Staphylococcus aureus. As to the kind of experiment: Antimicrobial activity against Staphylococcus aureus after 24 hrs. The class given is functional. In outline: as §1
The test system of data set [13] is Micrococcus luteus. As to the kind of experiment: Antimicrobial activity against Micrococcus luteus after 24 hrs. The class given is functional. In outline:
as §1

The test system of data set [14] is Enterococcus hirae. As to the kind of experiment: Antimicrobial activity against Enterococcus hirae after 24 hrs. The class given is functional. In outline:
as §1

Data set [15] has as its system Bacillus cereus. Description: Antimicrobial activity against Bacillus cereus var. mycoides after 24 hrs. The class given is functional. In outline: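 Agar dilution MIC: compounds incorporated into nutrient agar over 0.1–256 µg/mL; poorly soluble ones first dissolved in minimal DMF, then diluted into medium, with a DMF-supplemented solvent control. Inoculated from a nutrient broth starter culture to a final ca. 5 × […] CFU/mL. Incubated 24 h at 37 °C; growth scored visually against a compound-free control.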

Data set [16] is described as follows: Toxicity against Daphnia magna after 24 hrs by immobility assay. In outline:
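Daphnia magna acute test using laboratory-bred animals no older than 24 h. Medium pH 8.0, hardness 250 mg/L as CaCO3 (Ca/Mg 4/1), dark, 20 °C. Four groups of five per concentration, ten concentrations in geometric series. Immobility at 24 h plotted on log-probability paper; IC50 with 95% confidence ranges.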

A short description of data set [17]: Toxicity in human erythrocytes assessed as hemolytic activity. The class given is cell-based, Erythrocyte. In outline:
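Erythrocytes washed three times in isotonic phosphate saline with 10 mmol/L glucose, pH 7.4, then exposed to surfactant for 10 min at room temperature with shaking and centrifuged. Supernatant A540 compared with water-lysed total-haemolysis controls. HC50 read from percent haemolysis versus concentration plots.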

Data set [18] can be described thus: Critical micelle concentration by PGSE-NMR method. The class given is physicochemical. In outline:
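Surfactant intradiffusion measured by PGSE-NMR, varying gradient strength, from alkyl-chain CH2 signal intensities, at 25 °C (50 °C for the palmitoyl analogue). CMC taken from fitting the two-site exchange model D_obs = p_mic·D_mic + (1−p_mic)·D_free to the descending part of D versus concentration.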

For data set [19], the system named is Candida albicans. Description: Antimicrobial activity against Candida albicans at […] after 24 hrs. The class given is functional, organism-based.
The subject of data set [20] is Klebsiella pneumoniae. Description: Antimicrobial activity against Klebsiella pneumoniae at […] after 24 hrs. The class given is functional, organism-based.
Data set [21] has as its system Escherichia coli. As to the kind of experiment: Antimicrobial activity against Escherichia coli at […] after 24 hrs. The class given is functional, organism-based.
In data set [22] the test system is Salmonella enterica subsp. enterica. As to the kind of experiment: Antimicrobial activity against Salmonella Typhimurium at […] after 24 hrs. The class given is functional, organism-based. Conditions: Salmonella enterica subsp. enterica serovar Typhimurium.
For data set [23], the system named is Pseudomonas aeruginosa. As to the kind of experiment: Antimicrobial activity against Pseudomonas aeruginosa at […] after 24 hrs. The class given is functional, organism-based.
The test system of data set [24] is Bordetella bronchiseptica. Description: Antimicrobial activity against Bordetella bronchiseptica at […] after 24 hrs. The class given is functional, organism-based.
The subject of data set [25] is Serratia marcescens. Description: Antimicrobial activity against Serratia marcescens at […] after 24 hrs. The class given is functional, organism-based.
Data set [26] deals with Klebsiella aerogenes. As to the kind of experiment: Antimicrobial activity against Enterobacter aerogenes at […] after 24 hrs. The class given is functional, organism-based.
A short description of data set [27]: Dissociation constant, pKa of the compound. The class given is physicochemical. In outline: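 Apparent pKa calculated from pH measurements of surfactant solutions at concentrations that show antimicrobial activity.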

For orientation: MIC means the lowest concentration found to suppress growth. High values mean a need for much substance, low ones inhibition by little substance. One may read the IC50 as the point on the concentration scale where inhibition reaches its midpoint. Broadly, the pKa is the pH at which an ionisable group is half protonated. A lower pKa goes with a group that gives up its proton readily.

Converted amounts (≈) assume the structure as drawn. The source made the active and inactive calls. No cut-off for these calls is given here.

Regarding `CCCCCCCCCCCC(=O)N[C@@H](CCCNC(=N)N)C(=O)OC`, the MIC in data set [1] came to 157 µM (≈ 58.2 µg/mL); in [2] it was 315 µM (≈ 117 µg/mL); in data set [3] it was 157 µM (≈ 58.2 µg/mL); in data set [4] it was 157 µM (≈ 58.2 µg/mL); in data set [5], 157 µM (≈ 58.2 µg/mL); in [6] it was 157 µM (≈ 58.2 µg/mL). Further, the MIC worked out at 79 µM (≈ 29.3 µg/mL) in [7]; 157 µM (≈ 58.2 µg/mL) in data set [8]; 39 µM (≈ 14.5 µg/mL) in data set [9]; 20 µM (≈ 7.41 µg/mL) in data set [10]; 157 µM (≈ 58.2 µg/mL) in data set [11]; 39 µM (≈ 14.5 µg/mL) in data set [12]. The MIC in data set [13], in [14] and in [15] was 39 µM (≈ 14.5 µg/mL) in each case. Besides, the IC50 in [16] is 36 µM; in [17], 150 µM.

For `CCCCCCCCCCCCCCCC(=O)NCCCC[C@H](N)C(=O)OC.Cl`, the MIC is 148 µM in [9]; 148 µM in [10]; 148 µM in data set [11]; 148 µM in data set [12]; 74 µM in [13]; 74 µM in data set [14]. In data set [15], this compound showed an MIC of 148 µM. Further, the IC50 in data set [17] worked out at 1450 µM. In data set [18], this compound had a CMC of 0.6 mM. Also, the result in [19], in data set [20], in data set [21], in data set [22], in data set [23] and in [24] was inactive. Moreover, the result in data set [25] and in data set [26] was inactive.

Regarding hexadecyl trimethyl ammonium bromide, the MIC in data set [3] is 20 µM; in data set [6], 44 µM; in data set [7], 44 µM; in data set [10], 10 µM; in [11] it was 44 µM; in data set [13], 44 µM.

On to `CCCCCCCCCCCCCC(=O)NCCCC[C@H](N)C(=O)OC.Cl`, for which the MIC stood at 157 µM in data set [6]; 78 µM in data set [9]; 157 µM in data set [10]; 157 µM in [11]; 157 µM in data set [12]; 157 µM in data set [13]. The MIC in data set [14] and in data set [15] was 157 µM in each case. The half-inhibitory concentration (IC50) was determined as 7.3 µM in data set [16] and 1230 µM in data set [17]. The same compound came in with a pKa in data set [27] of 7.8. In [18], this compound yielded a CMC of 1.6 mM. Further, the outcome in data set [19], in data set [20], in data set [22], in data set [23], in data set [24] and in data set [25] was inactive. The result in [26] was inactive.

Turning to `CCCCCCCCCCCC(=O)NCCCC[C@H](N)C(=O)OC.Cl`, the MIC is 169 µM in [6]; 338 µM in data set [7]; 169 µM in [8]; 169 µM in data set [9]; 169 µM in [10]; 338 µM in data set [11]. In addition, the minimal inhibitory concentration (MIC) in [12] came to 338 µM; in [13], 338 µM; in data set [14], 338 µM; in [15] it was 169 µM. In addition, the IC50 amounted to 32 µM in data set [16] and 391 µM in [17]. This compound also yielded a pKa in [27] of 8.2. The same compound yielded a CMC in [18] of 5.5 mM. For the same compound, the result in [22], in data set [23], in data set [24], in [25] and in data set [26] was inactive.

With `CCCCCCCCCCCC(=O)N[C@@H](CCCCN)C(=O)OC`, the MIC in data set [1] was 157 µM (≈ 53.8 µg/mL); in data set [2], 338 µM (≈ 116 µg/mL); in [3], 42 µM (≈ 14.4 µg/mL); in data set [4], 169 µM (≈ 57.9 µg/mL); in data set [5] it was 85 µM (≈ 29.1 µg/mL); in data set [6] it was 42 µM (≈ 14.4 µg/mL). Further, the MIC in data set [7] was 85 µM (≈ 29.1 µg/mL); in data set [10], 42 µM (≈ 14.4 µg/mL); in [11] it was 42 µM (≈ 14.4 µg/mL); in data set [12], 85 µM (≈ 29.1 µg/mL); in data set [13] it was 11 µM (≈ 3.77 µg/mL). Further, the IC50 in [17] came to 199 µM.
